Measurements gathered from unrelated publications.
Each line is one published result; the experiments were not run side by side. Values after ≈ are worked out from the molar mass of the structure shown.

| Compound | test | system | setting | endpoint | value |
| --- | --- | --- | --- | --- | --- |
| C/C=C1/CN2CC[C@@]34c5cc(O)ccc5N(C)[C@]35OC[C@@]4(C(=O)OC)[C@H]1C[C@H]25 |  | Caco-2 | 10 µM, 2 h, pH 7.4 | Papp B→A | 30.9 ×10⁻⁶ cm/s |
| Cl.Cn1c(=O)n(CCCCN2CCC3(CC2)OCc2ccccc23)c2ccccc21 |  | male Sprague-Dawley rat, brain | intravenous, 10 mg/kg | tissue/plasma ratio | 0.48 |
| C/C=C1/CN2CC[C@]34C(=C(C(=O)OC)[C@H]1C[C@H]23)Nc1ccccc14 |  | Caco-2 | 10 µM, 2 h, pH 7.4 | Papp A→B | 38.1 ×10⁻⁶ cm/s |
| CC=CCC(C)C1OC(=O)C(C(C)C)N(C)C(=O)C(CC(C)C)N(C)C(=O)C(CC(C)C)N(C)C(=O)C(C)NC(=O)C(C)NC(=O)C(CC(C)C)N(C)C(=O)C(C(C)C)NC(=O)C(CC(C)C)N(C)C(=O)CN(C)C(=O)C(CC)NC(=O)C1NC (centres unmarked) |  | aqueous buffer | 18 h, pH 7.4 | solubility | 91 µM (≈ 109 µg/mL) |
| O=c1c2cc(Cl)c(CO)cc2[nH]c(=S)n1Cc1cncnc1 |  | Caco-2 | 10 µM, 90 min, pH 7.4 | Papp A→B | 14 ×10⁻⁶ cm/s |
| COc1cc(C2C3=C(COC3=O)N(CCO)c3cc4c(cc32)CCC4)cc(OC)c1OC (centres unmarked) | general toxicity | female C57BL/6 mouse | intraperitoneal, single dose | MTD | ≥ 400 mg/kg |
| CC[C@H](C)[C@H]1C(=O)N[C@H]([C@H](C)O)C(=O)NCC(=O)N[C@@H](CC(C)C)C(=O)N2CCC[C@H]2C(=O)N[C@@H](Cc2ccc(O)cc2)C(=O)N[C@H](CC(C)C)C(=O)N2CCC[C@@H]2C(=O)NCC(=O)N[C@@H](Cc2ccc(O)cc2)C(=O)N1C |  | aqueous buffer | 18 h, pH 7.4 | solubility | 933 µM (≈ 1020 µg/mL) |
| CC(c1cncnc1)n1c(=S)[nH]c2ccc(Cl)cc2c1=O (centres unmarked) |  | Caco-2 | 10 µM, 90 min, pH 7.4 | Papp B→A | 38.4 ×10⁻⁶ cm/s |
